A selection: hits, their analogues and other compounds. The true share with any hit is near 1.6%.
SDO1 yeast rescue: restores growth of sdo1-depleted yeast. S. cerevisiae sdo1-depleted JHY4D growth rescue, OD600 30 h; hits give high values; pdr5 snq2 efflux-pump mutant strain. z-score at 10 µM. hit rate 0.21% among 140,000. AID 817;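 active means z-score above 3 at both the 24 hr and the 30 hr optical density reads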
p47phox inh: p47phox (human) inhibition. hit rate 0.53% among 220,000. inhibition, % at 24.7 µM. P14598. p47phox/p22phox peptide binding, fluorescence polarization, 2 h;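 active means inhibition above about 30%, limit read from the data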
Target sequence (P14598 whole entry, looked up): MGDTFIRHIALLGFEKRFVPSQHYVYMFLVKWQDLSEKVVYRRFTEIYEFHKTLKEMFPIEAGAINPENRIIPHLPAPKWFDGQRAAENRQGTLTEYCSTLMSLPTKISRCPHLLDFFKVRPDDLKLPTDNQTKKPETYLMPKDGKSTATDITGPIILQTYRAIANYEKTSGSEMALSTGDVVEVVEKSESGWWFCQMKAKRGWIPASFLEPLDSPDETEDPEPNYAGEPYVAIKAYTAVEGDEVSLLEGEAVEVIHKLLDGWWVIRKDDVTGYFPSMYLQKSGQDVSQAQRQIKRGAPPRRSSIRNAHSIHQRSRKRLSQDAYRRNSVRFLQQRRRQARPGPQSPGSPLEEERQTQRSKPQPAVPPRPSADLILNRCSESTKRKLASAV
RBBP9 inhibitor: blocks human serine hydrolase RBBP9; O75884; recombinant RBBP9, FP-Rh probe fluorescence polarization; hit rate 0.2% among 220,000; inhibition, % at 7.94 µM;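 active means inhibition above the campaign mean of all tested compounds plus 3 SD, cut at about 14% in these data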
Target sequence (O75884 whole entry, looked up): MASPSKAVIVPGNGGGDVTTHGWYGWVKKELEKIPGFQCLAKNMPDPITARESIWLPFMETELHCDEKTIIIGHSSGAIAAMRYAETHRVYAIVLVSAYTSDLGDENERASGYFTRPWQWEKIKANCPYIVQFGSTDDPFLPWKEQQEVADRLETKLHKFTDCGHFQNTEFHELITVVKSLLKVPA
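Measured by – fluorescence polarization · Test system – RBBP9 protein · Input – 2.5 µM RBBP9 dispensing solution, before mixing · Measure – percent inhibition from mP, scaled between DMSO and no-protein wells · Benchmarks – DMSO-treated enzyme wells and wells lacking RBBP9 · Times – preincubation 30 min plus labeling 45 min at 25 °C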
Yeast lifespan up: yeast lifespan extension; inhibition of the nicotinamide effect, % at 10 µM; S. cerevisiae growth with nicotinamide, OD615; deaD strain in restrictive glucose medium; hit rate 0.68% among 130,000;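 active means inhibition above a set limit, placed 3 SD over the median of all compounds, cut at about 26% in these data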
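Buffer or medium: CSMM-D glucose medium, restrictive; test system: modified budding yeast, DeaD strain; compound: single dose 10 µM compound, 0.25% DMSO; schedule: culture preincubation 4 h, compound exposure 48 h, both 30 °C; detection: optical density (absorbance) at 615 nm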
Yeast growth inh: chemicals that inhibit yeast BB579 growth in restrictive medium (lifespan-shortening candidates) | inhibition, % at 10 µM | hit rate 0.51% among 140,000 | S. cerevisiae BB579 growth, OD615, 48 h;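 active means inhibition above a set limit, 3 SD over the mean compound inhibition, cut at about 44% in these data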
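Test system: Saccharomyces cerevisiae DeaD strain BB579, replicative lifespan model yeast | Buffer or medium: Restrictive CSMM-D medium | Doses: One dose, 10 µM compound with 0.25% DMSO | Incubation: 48 h exposure, 30 °C | Detection: Culture absorbance at 615 nm | Control set: Amphotericin B at 10 µg/mL as positive control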
TbHK1 inh: T. brucei hexokinase 1 inhibition | AID 1430 | hit rate 0.11% among 220,000 | recombinant TbHK1, G6PDH-coupled NADH A340 | inhibition, % at 10 µM;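 active means inhibition of 50% or more in the single-dose primary screen; inactive means inhibition below 50%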
Numbers stand for hits; n = inactive; x = no result shown; + = active, no number.

SMILES	SDO1 yeast rescue	p47phox inh	RBBP9 inhibitor	Yeast lifespan up	Yeast growth inh	TbHK1 inh
Cc1ccccc1C(=O)Nc1nnc(-c2cccnc2)o1	x	n	n	x	x	n
CN(C)c1ccc(/C=C/C=C2/SC(=S)N(c3ccccc3)C2=O)cc1	n	107	n	n	n	n
CC1C/C(=C\c2cccnc2)C(=O)/C(=C/c2cccnc2)C1 (stereo not drawn)	n	n	n	70	n	n
O=C(NNc1cc(N2CCOCC2)nc(N2CCOCC2)n1)c1ccc([N+](=O)[O-])cc1	x	49	n	x	x	n
CCCc1cc(C(=O)NC2CCCC2)no1	n	n	n	n	n	n
CCn1c(SCC#N)nc2ccccc2c1=O	x	n	n	x	x	n
Cc1nc2ccccc2nc(=O)c1NNc1ccccc1	n	74.3	n	n	n	n
CCOC(=O)c1ccc(NC(=O)C(C)N2C(=O)c3ccccc3C2=O)cc1 (stereo not drawn)	n	n	n	27.2	n	n
CCN(CC)c1ccc(NC2=C(Cl)C(=O)c3ccccc3C2=O)cc1	n	35	n	n	n	n
CCCn1c(=O)c(C(=O)NNS(=O)(=O)c2ccc(Cl)cc2)c(O)c2ccccc21	n	n	n	27.1	n	n
Cc1cc(NC(=O)c2ccc(Cl)cc2)c(C)cc1O	x	n	n	x	x	n
O=C1NN(c2ccccc2)C(=O)/C1=C\c1coc2ccc(O)cc2c1=O	x	n	n	x	x	n
O=C1CCC([N+](=O)[O-])C(c2cccc([N+](=O)[O-])c2)N1 (stereo not drawn)	x	n	n	x	x	n
Nc1cc(C(=O)O)c(N)c2c1C(=O)c1ccccc1C2=O	x	+	n	x	x	n
COc1ccc(/C=C(\C#N)C(=O)Nc2cc(C)c(Cl)cc2OC)cc1O	x	n	n	x	x	n
Cc1ccc(C(=O)N2CCn3c(C)ccc3C2C)cc1 (stereo not drawn)	x	n	n	x	x	n
CCc1cc2c3c(c1)C(C)CC(C)(C)N3C(=O)C2=O (stereo not drawn)	n	n	n	28	n	n
COc1ccc2c(=O)c3c(=O)n(Cc4ccco4)c(-c4ccc(C)cc4)nc3oc2c1	n	n	n	46.8	n	n
COc1ccc(C2=NN(CN3C(=O)C(=O)c4ccccc43)C(c3cccc([N+](=O)[O-])c3)C2)cc1 (stereo not drawn)	x	n	n	x	x	n
CC(=O)O/N=C/c1c(N2CCOCC2)n(C)c2ccccc12	n	n	n	n	79	n
CCOc1cc(C(F)(F)F)cnc1/C(N)=N/O	x	n	n	x	x	n
CC(C)Cn1c(=O)c(C(=O)Nc2ccccc2S(N)(=O)=O)c(O)c2ccccc21	n	n	n	n	n	n
COc1cc(/C=C2\CC/C(=C\c3cc(OC)c(O)c(OC)c3)C2=O)cc(OC)c1O	n	n	19	n	n	n
CCc1ccc2c(c1)C1(NN=C(c3ccc(C)cc3)S1)C(=O)N2 (stereo not drawn)	n	n	n	x	96	n
COCCn1c(N)c(N(Cc2ccccc2)C(=O)c2cc3ccccc3o2)c(=O)[nH]c1=O	x	n	n	x	x	n
SMILES	SDO1 yeast rescue	p47phox inh	RBBP9 inhibitor	Yeast lifespan up	Yeast growth inh	TbHK1 inh
CCCCCCCC(=O)N/N=C(/C)c1c(O)cc(C)oc1=O	n	n	n	40.2	n	n
Cc1nc(Nc2ccc3c(c2)OCCO3)c2c(C)c(C)sc2n1	x	n	n	x	x	n
COc1ccc(OC)c2[nH]c(=O)c(CCNC(=O)c3cccs3)cc12	x	n	n	x	x	n
O=C(COC(=O)c1ccc(Br)cc1)NCCN1C(=O)CSC1=O	x	n	n	x	x	n
O=C(NNC(=S)NC(=O)c1ccco1)c1ccc(F)cc1	x	n	n	x	x	n
CC[n+]1cc(-c2ccccc2)nc(N2CCOCC2)n1	n	39	n	n	n	n
Cc1cc(C(=O)COC(=O)c2ccc[nH]c2=O)c(C)n1C1CC1	n	n	n	29	n	n
CCC1CCCCN1C(=S)Nc1cccc(S(=O)(=O)N(C)C)c1 (stereo not drawn)	x	n	n	x	x	n
CCOc1cc(C2c3c(oc4ccccc4c3=O)C(=O)N2c2nccs2)ccc1O (stereo not drawn)	x	n	n	x	x	n
CCc1nc2c(c(=O)c3ccccc3n2C)c(=O)n1C1CCCCCC1	n	n	n	28.3	n	n
Cc1ccc(C(=O)O/N=C/c2c(N3CCOCC3)n(C)c3ccccc23)cc1	n	n	n	n	64	n
Fc1ccc2[nH]c3c(Cl)ncnc3c2c1	x	n	n	x	x	n
Cc1ccc(/C=C/C(=O)c2ccccc(=O)c2O)cc1C	n	n	n	n	99.4	n
O=[N+]([O-])/C(C(Cl)=C(Cl)Cl)=C(/Sc1ccccc1)N1CCCCC1	x	n	n	x	x	n
CCCCN=C(NNc1ccc(Br)cc1)C(=O)OCC	n	n	n	n	97	n
CC(C)c1ccc(C(CC(=O)c2ccc(Cl)cc2)C(=O)O)cc1 (stereo not drawn)	n	n	n	n	n	n
CCOC(=O)c1nn(-c2ccc(OC)cc2)c(=O)c2c(N)scc12	n	n	n	n	n	n
CSc1nnc(C)c(=O)n1COC(=O)COc1ccc(Cl)cc1	x	n	n	x	x	n
COc1ccc(C(=O)ON=C2C=C(C)C(=O)C(C)=C2)cc1	x	n	n	x	x	n
CC(C)c1ccc(/C=C2\SC(N3CCCC3)=NC2=O)cc1	n	n	n	33.7	n	n
COC(=O)c1ccc(COc2ccccc2/C=C(\C#N)C(=O)Nc2ccc(C)cc2)cc1	n	n	n	n	n	n
CC(C)(C)c1ccc(-c2nc(-c3ccncc3)no2)cc1	n	n	n	x	68.3	n
NS(=O)(=O)c1ccc(-c2ccc(/C=C3\SC(=S)N(C4CCS(=O)(=O)C4)C3=O)o2)cc1 (stereo not drawn)	x	36	n	x	x	n
Cc1ccc(N/N=C/c2cccnc2)cc1	n	n	n	n	92	n
COc1cc(/C=C/C(=O)OC(C)C(=O)Nc2c(C)n(C)n(-c3ccccc3)c2=O)ccc1OCC#N (stereo not drawn)	x	n	n	x	x	n
CCc1nnc(N2C(=O)c3ccc(Oc4ccc([N+](=O)[O-])cc4)cc3C2=O)s1	n	n	n	52	n	n
CCOC(=O)C(=O)Nc1nnc(SCc2ccc(F)cc2)s1	n	n	n	35	n	n

Source: PubChem (several laboratories)
